The values below come from paper PMC3188381 (Anti-cancer drugs, 2011).

Read-outs that look alike come from different tables or passages of the source. Where only a bound is given, the exact number is not on record here.

Data set [1] concerns OVCA432 ovarian cancer cells. In words: Proliferation assay. The data set is classed as cell-based, human. Conditions: read-out: IC50 (μM) OVCA432.
For data set [2], the system named is SKOV3 ovarian cancer cells. The experiment in a line: Proliferation assay. The format is cell-based, human. Conditions: read-out: IC50 (μM) SKOV3.
The test system of data set [3] is SKOV3 cells. In words: Western blot of cell lysates, SKOV3. The data set is classed as cell-based, human. Conditions: for Cleaved PARP protein expression / Cleaved caspase-3 protein expression: SKOV3, 24 hours, 50 μM LiCl, 5 μM 9ING41, 25 μM SB216763. Summed up:
(§1)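 Lysates taken after 24 h treatment with test compound or 0.1% DMSO, in Tris-HCl pH 7.6/NaCl/NP-40/deoxycholate/SDS buffer with protease and phosphatase inhibitors, protein equalised by BCA. Run on reducing 10% Bis-Tris gels and transferred to PVDF. Blocked in 5% milk TBS-T; cleaved caspase-3 in 5% BSA PBS-0.5% tween; cyclin D1 in 5% BSA TBS-T. Probed with rabbit primaries (total GSK3β, actin as controls) and HRP anti-rabbit, detected by chemiluminescence. Densitometry from triplicate blots.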
(A western blot detects proteins with antibodies after separation by electrophoresis.)

In data set [4] the test system is SKOV3 ovarian cancer cells. The note with it: cited from earlier work.
In data set [5] the test system is OVCA432 cells. In words: DAPI staining for apoptotic cells, OVCA432. The data set is classed as cell-based, human. Conditions: OVCA432, 24 hrs; 50 μM LiCl, 5 μM 9ING41, 25 μM SB216763; vs DMSO. In outline:
(§2)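 OVCA432 grown in supplemented MEM and SKOV3 in McCoy's 5A, both with 10% FBS, at 37 °C, 5% CO2. Cells plated at 5 × 10^4 per chamber-slide well and left to attach overnight. Exposed one day to test compound or 0.1% DMSO, then fixed in 4% paraformaldehyde and mounted in DAPI medium. Nuclei with condensed DNA or […] fragmentation counted in 3 fields (20× objective), triplicate experiments.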

Data set [6] relates to OVCA432 cells. In words: Western blot of cell lysates, OVCA432. The format is cell-based, human. The note with it: for Cleaved PARP protein expression / Cleaved caspase-3 protein expression: OVCA432, 24 hours, 50 μM LiCl, 5 μM 9ING41, 25 μM SB216763. In outline: as §1
The subject of data set [7] is SKOV3 cells. In words: TUNEL staining, SKOV3. The format is cell-based, human. The note with it: SKOV3, 24 hours, 5 μM 9ING41; vs DMSO. Summed up:
(§3)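 Cells plated at 5 × 10^4 per chamber-slide well, attached overnight at 37 °C, then treated 24 h with test compound or 0.1% DMSO. Fixed in 4% paraformaldehyde. Stained with a colorimetric TUNEL kit per manufacturer. Brown TUNEL-positive cells counted in 3 fields imaged with a 20× objective, from triplicate experiments.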

Data set [8] can be described thus: Range-finding toxicity study. The note with it: rats, oral, 8 days observation.
Data set [9] can be described thus: Bioavailability and plasma pharmacokinetics. The format is in vivo, Sprague-Dawley rats. The note with it: rat. Summed up: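 Male Sprague-Dawley rats dosed at 10 mg/kg iv and 400 mg/kg po. Blood drawn into EDTA (n=3), kept on ice and processed within 30 min. Plasma spun at 2–8 °C for 15 min and stored at -80 °C. Acetonitrile with 100 ng/ml hexylnicotinate internal standard added, then vortexed and centrifuged at 18000g. Supernatant run by LC-MS/MS. Non-compartmental PK analysis.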

In data set [10] the test system is OVCA432 cells. The experiment in a line: TUNEL staining, OVCA432. The data set is classed as cell-based, human. The note with it: OVCA432, 24 hours, 5 μM 9ING41; vs DMSO. In outline: as §3
Data set [11] deals with SKOV3 cells. In words: DAPI staining for apoptotic cells, SKOV3. The format is cell-based, human. Conditions: SKOV3, 24 hrs; 5 μM 9ING41; vs DMSO. In outline: as §2
For a further data set, the system named is SKOV3 xenograft. The note with it: drugs and cells mixed before subcutaneous injection; cited from earlier work.
The mark [12] stands for this setting: OVCA432 cells, 4 days (96 hours), concentration required to kill 50% of the cells.
Setting [13] is: SKOV3 cells, 4 days (96 hours), concentration required to kill 50% of the cells.

As for `COc1cccc2c(C3=C(c4cn(C)c5cc(Cl)c(F)cc45)C(=O)NC3=O)coc12` [9-ING-87], the IC50 (in general, the concentration that inhibits the measured activity by half) in [1] (setting [12]) turned out to be 10.7 µM; in data set [2] (setting [13]), 42.7 µM.
Regarding `Cn1cc(C2=C(c3ccc(Cl)cc3Cl)C(=O)NC2=O)c2ccccc21` [SB216763, reference compound], the “Cleaved PARP protein expression” value in the data set on SKOV3 cells [3] and in the data set on OVCA432 cells [6] was “absence” each time. Moreover, the “Cleaved caspase-3 protein expression” value in the data set with SKOV3 cells [3] and in the data set on OVCA432 cells [6] was “absence” each time. Besides, the “Growth inhibition of SKOV3” value in data set [4] is “growth inhibited”. Besides, in the data set on OVCA432 cells [5], the “Induction of apoptosis (DAPI)” value was “induced apoptosis”. Besides, the IC50 in data set [1] (Homo sapiens, OVCA432, 96 h) is greater than 50 µM; in [2] (Homo sapiens, SK-OV-3, 96 h) it was greater than 50 µM.
For `Cn1cc(C2=C(c3coc4ccc(F)cc34)C(=O)NC2=O)c2cc3c(cc21)OCO3` [9-ING-41], the “Apoptosis (TUNEL-positive cells)” value with SKOV3 cells [7] and in the data set with OVCA432 cells [10] was “significantly increased apoptosis” each time. For the same molecule, the “Cyclin D1 expression” value in the data set with SKOV3 cells [3] (SKOV3, 5 μM 9ING41, 24 hours) is listed as “increased”. Besides, the “Phosphorylation of GSK3β ser9 (normalized to total GSK3β)” value with SKOV3 cells [3] (SKOV3, 5 μM 9ING41, 24 hours) was “increased phosphorylation”; in the data set on OVCA432 cells [6] (OVCA432, 5 μM 9ING41, 24 hours) it was “increased phosphorylation”. The “Phosphorylation of glycogen synthase” value in the data set with SKOV3 cells [3] (SKOV3, 5 μM 9ING41, 24 hours) was “significantly inhibited”; in the data set on OVCA432 cells [6] (OVCA432, 5 μM 9ING41, 24 hours) it was “significantly inhibited”. In addition, the “Cleaved PARP protein expression” value in the data set with SKOV3 cells [3] and with OVCA432 cells [6] was “cleaved product of PARP was detected” each time. The “Cleaved caspase-3 protein expression” value in the data set on SKOV3 cells [3] and in the data set with OVCA432 cells [6] was “increase in cleaved caspase-3” each time. Besides, the “Maximum tolerated dose (MTD)” value in [8] is on record as “greater than 500 mg/kg”. Moreover, the “AUC (area under the concentration-time curve)” value in data set [9] (iv 10 mg/kg) came to 2740 ng·h/mL; in data set [9] (po 400 mg/kg) it was 4950 ng·h/mL. The figures for the “CL (systematic clearance)” value in data set [9] (iv 10 mg/kg) and in [9] (po 400 mg/kg) were 61.5 mL/min/kg and 2210 mL/min/kg, respectively. In [9] (iv 10 mg/kg), the “Co (plasma concentration at T = 0)” value worked out at 1390 ng/mL. Besides, the “T1/2 (apparent elimination half-life)” value in data set [9] (iv 10 mg/kg) was 4.85 h; in [9] (po 400 mg/kg) it was 4.0 h. Also, the entries for the “V (volume of distribution)” value in data set [9] (iv 10 mg/kg) and in [9] (po 400 mg/kg) were 26.2 L/kg and 810 L/kg, respectively. In [9] (iv 10 mg/kg and po 400 mg/kg), this molecule returned an Elimination half-life of 4.0 to 4.85 h. In addition, the Volumes of distribution in [9] (iv 10 mg/kg and po 400 mg/kg) is no less than 26 L/kg. Further, the “Plasma level C” value in data set [9] (iv 10 mg/kg, 0.083 h) amounted to 1390 ng/mL; in data set [9] (iv 10 mg/kg, 0.167 h), 1410 ng/mL; in data set [9] (iv 10 mg/kg, 0.5 h), 1190 ng/mL; in data set [9] (iv 10 mg/kg, 1 h), 690 ng/mL; in data set [9] (iv 10 mg/kg, 2 h) it was 367 ng/mL; in [9] (iv 10 mg/kg, 4 h), 139 ng/mL. Further, the “Plasma level C” value is 77 ng/mL in data set [9] (iv 10 mg/kg, 6 h); 41 ng/mL in data set [9] (iv 10 mg/kg, 8 h); 6.7 ng/mL in data set [9] (iv 10 mg/kg, 24 h); 4.7 ng/mL in data set [9] (po 400 mg/kg, 0.083 h); 18.2 ng/mL in data set [9] (po 400 mg/kg, 0.167 h); 156 ng/mL in data set [9] (po 400 mg/kg, 0.5 h). Further, the “Plasma level C” value in data set [9] (po 400 mg/kg, 1 h) turned out to be 540 ng/mL; in data set [9] (po 400 mg/kg, 2 h), 820 ng/mL; in data set [9] (po 400 mg/kg, 4 h) it was 934 ng/mL; in data set [9] (po 400 mg/kg, 6 h), 340 ng/mL; in data set [9] (po 400 mg/kg, 8 h), 123 ng/mL; in data set [9] (po 400 mg/kg, 24 h), 8.3 ng/mL. Moreover, the “F (bioavailability)” value in data set [9] (po 400 mg/kg vs iv 10 mg/kg) was 4.5%. The “Induction of apoptosis (DAPI)” value in the data set on OVCA432 cells [5] and in the data set on SKOV3 cells [11] was “induced apoptosis” in each case. Besides, the IC50 in data set [1] (setting [12]) was 11.2 µM; in data set [2] (setting [13]) it was 10.5 µM.
`[Cl-].[Li+]` [LiCl, Lithium chloride, reference compound]: in the data set on SKOV3 cells [3], the “Cleaved PARP protein expression” value was “absence” and the “Cleaved caspase-3 protein expression” value is reported as “absence”. The “Growth inhibition of SKOV3” value in data set [4] is given as “growth inhibited”. Further, the SKOV3 tumor growth entry in the data set on SKOV3 xenograft is “significantly slow SKOV3 tumor growth”. For the same molecule, the “Induction of apoptosis (DAPI)” value in the data set on OVCA432 cells [5] is on record as “induced apoptosis”. For the same molecule, in the data set on OVCA432 cells [6], the “Cleaved PARP protein expression” value was “absence” and the “Cleaved caspase-3 protein expression” value is “absence”.
